Converted amounts (≈) assume the structure as drawn. The source made the active and inactive calls. The calls are words filed in the database; no cut-off is given here.
Legend:
Staphylococcus aureus [1] = test: Induction of membrane permeabilization in Staphylococcus aureus ATCC 29213 at 1 to 8 times MIC measured after 80 mins by PI staining based analysis relative to control; format: functional; conditions: 1.333 h
Summary of the method: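 PI permeabilization of S. aureus at 1×, 2×, 4×, 8× MIC followed over time up to 80 min; vancomycin 4× and 8× MIC as drug control; untreated blank; percentage permeabilization.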

[2] = AUC (0 to t) in male Balb/c mouse at 30 mg/kg, po by LC-MS/MS analysis; format: ADME, organism-based; conditions: in vivo
Summary of the method: (§1)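 Balb/c mice dosed 1 mg kg−1 intravenously or 30 mg kg−1 orally (2.5 mg kg−1 oral also given); plasma PK parameters derived.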

Staphylococcus aureus [3] = test: Bacteriostatic activity against Staphylococcus aureus ATCC 29213 assessed as reduction in bacterial count at MIC incubated for 2 to 24 hrs by time-kill assay; format: functional; conditions: time 2-24 hrs
Staphylococcus aureus [4] = test: Disruption of pre-formed biofilms of Staphylococcus aureus ATCC 29213 at 4 to 6 times MIC incubated for 24 hrs by absorbance based method relative to control; format: functional
Staphylococcus aureus [5] = test: Bactericidal activity against Staphylococcus aureus ATCC 29213 assessed as reduction in bacterial count at 2 to 4 times MIC incubated for 2 to 24 hrs by time-kill assay relative to control; format: functional; parameters: scale not given: the % may be the effect or the level left; conditions: time 2-24 hrs
Staphylococcus aureus [6] = test: Induction of resistance development in Staphylococcus aureus ATCC 29213 at 0.5 MIC measured after […]; format: functional, organism-based; conditions: 0.5 M
Summary of the method: (§2)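 Bacteria serially passaged under sublethal drug exposure over 20 days, with MIC redetermined at each passage; vancomycin and norfloxacin as controls.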

[7] = Solubility of compound in water; format: physicochemical
Staphylococcus aureus [8] = test: Induction of resistance development in methicillin-resistant Staphylococcus aureus ATCC 15187 assessed as fold increase in MIC at 0.5 MIC measured after 20 passages relative to control; format: functional
Summary of the method: (§3)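 Bacteria were serially passaged for 20 days after exposure to a sublethal drug concentration. MIC was determined at each passage. Vancomycin and norfloxacin were run as control agents.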

Staphylococcus aureus [9] = test: Antibacterial activity against methicillin-resistant Staphylococcus aureus ATCC 15187 infected in mouse RAW264.7 cells assessed as bacterial eradication by colony counting method based microdilution method; format: functional, organism-based
Summary of the method: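 RAW 264.7 macrophages infected with MRSA, then treated at multiples of MIC non-toxic to the cells, with vancomycin control; intracellular bacterial load counted as CFU ml−1; compared with infection control by one-way ANOVA.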

[10] = AUC (0 to infinity) in male Balb/c mouse at 1 mg/kg, iv by LC-MS/MS analysis; format: ADME, organism-based; conditions: in vivo; summary of the method: as §1
Staphylococcus aureus [11] = test: Antibacterial activity against methicillin-resistant Staphylococcus aureus ATCC 15187 infected in male Balb/c/c mouse assessed as reduction in bacterial load in lung at 50 to 100 mg/kg measured after 24 hrs by colony counting method; format: functional, organism-based; conditions: dose 50-100 mg/kg
Summary of the method: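 Mouse peritonitis model: 0.1 ml MRSA suspension (10^8 CFU ml−1) given intraperitoneally; treatment intraperitoneal at 50 or 100 mg kg−1 at 2 and 5 h post-infection, with saline and vancomycin (50 mg kg−1) controls; killed at 24 h; kidney and lung homogenates plated on Mueller–Hinton agar with 20 μg ml−1 ciprofloxacin, 24 h; CFU ml−1; unpaired t-test.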

Staphylococcus aureus [12] = test: Additive antibacterial activity against methicillin-resistant Staphylococcus aureus ATCC 15187 assessed as fractional inhibitory concentration index at 0.075 ug/ml incubated up to 24 hrs in presence of vancomycin by checkerboard analysis; format: functional; conditions: dose 0.075 µg/ml
Summary of the method: (§4)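 Checkerboard microdilution in cation-adjusted MHB, done per CLSI. The compound and partner antibiotic were dissolved in DMSO. The antibiotic was serially diluted across the plate and the compound was twofold serially diluted into the wells to make the combinations. Each well received 0.1 ml of inoculum, a 0.5 McFarland suspension (1.5 × 10^8 CFU ml−1) diluted 1:100 in MHB. Plates were incubated 24 h at 37 °C, then read with Alamar blue (0.04%). FIC index was calculated.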

Staphylococcus aureus [13] = test: Antibacterial activity against Staphylococcus aureus ATCC 29213 infected in mouse RAW264.7 cells assessed as bacterial eradication by colony counting method; format: functional, organism-based
Summary of the method: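 RAW 264.7 macrophages infected with S. aureus, then treated with compound at multiples of MIC non-toxic to the cells; intracellular bacterial load enumerated as CFU ml−1; vancomycin comparator; one-way ANOVA versus infection control.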

RAW264.7 = test: Cytotoxicity against mouse RAW264.7 cells up to 200 ug/ml incubated for 48 to 72 hrs by absorbance based assay; format: toxicity, cell-based; conditions: time 48-72 hrs, dose < 200 µg/ml
Summary of the method: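 MTT read-out: macrophage cells plated at 1 × 10^4 cells per well in DMEM with 10% FBS, 37 °C, 5% CO2; treatment 48 h and 72 h; 2.5 mg ml−1 MTT 3 h, formazan dissolved in DMSO, OD 570 nm; doxorubicin 10 μM control.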

[14] = Protein binding in plasma (unknown origin); format: ADME, cell-free
Staphylococcus aureus [15] = test: Induction of resistance development in Staphylococcus aureus ATCC 29213 assessed as fold increase in MIC at 0.5 MIC measured after 20 passages relative to control; format: functional; summary of the method: as §3
Staphylococcus aureus [16] = test: Synergistic bactericidal activity against Staphylococcus aureus ATCC 29213 assessed as reduction in bacterial count at 0.02 ug/ml incubated up to 8 hrs in presence of vancomycin by time-kill assay; format: functional; conditions: dose 0.02 µg/ml
Summary of the method: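 Time-kill with compound combined with vancomycin at synergistic concentrations (from checkerboard FIC) against S. aureus; CFU followed up to 8 h and at 24 h.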

[17] = AUC (0 to t) in male Balb/c mouse at 1 mg/kg, iv by LC-MS/MS analysis; format: ADME, organism-based; conditions: in vivo; summary of the method: as §1
Staphylococcus aureus [18] = test: Antibacterial activity against Staphylococcus aureus SA-K2191 overexpressing MsrA by Alamar blue staining based analysis; format: functional
Staphylococcus aureus [19] = test: Induction of resistance development in methicillin-resistant Staphylococcus aureus ATCC 15187 at 0.5 MIC measured after […]; format: functional, organism-based; conditions: 0.5 M; summary of the method: as §2
Staphylococcus aureus [20] = test: Disruption of cell membrane integrity in Staphylococcus aureus ATCC 29213 assessed as red fluorescence at 1 to 2 times MIC incubated for 2.5 hrs by DAPI/PI staining based fluorescence microscopy; format: functional, organism-based
Summary of the method: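 S. aureus treated at 1× and 2× MIC, stained with DAPI (all cells) and PI (damaged membranes), imaged by fluorescence microscopy; vancomycin 2× MIC positive control; untreated blank.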

Staphylococcus aureus [21] = test: Antibacterial activity against Staphylococcus aureus SA-1199B overexpressing NorA by Alamar blue staining based analysis; format: functional
[22] = Efflux ratio of permeability across basal to apical side over apical to basal side in human Caco-2 cells; format: ADME, cell-based
Staphylococcus aureus [23] = test: Additive antibacterial activity against Staphylococcus aureus ATCC 29213 assessed as fractional inhibitory concentration index at 0.02 ug/ml incubated up to 24 hrs in presence of rifampicin by checkerboard analysis; format: functional; conditions: dose 0.02 µg/ml; summary of the method: as §4
Staphylococcus aureus [24] = test: Disruption of cell membrane integrity in methicillin-resistant Staphylococcus aureus ATCC 15187 assessed as red fluorescence at 1 to 2 times MIC incubated for 2.5 hrs by DAPI/PI staining based fluorescence microscopy; format: functional, organism-based
Summary of the method: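 Bacteria treated at 1× and 2× MIC, with vancomycin 2× MIC as control and an untreated blank; stained with DAPI (all cells) and propidium iodide (membrane-damaged cells); imaged by fluorescence microscopy, red PI signal taken as membrane damage.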

## CCCc1nn(C)c2c(Nc3ccc(O)cc3)nc(-c3ccc([N+](=O)[O-])o3)nc12
Staphylococcus aureus [1]
  Activity: 60%
[2]
  AUC(0-t): 3150 ng·h/mL
Staphylococcus aureus [3]
  Activity: <3 log10CFU
Staphylococcus aureus [4]
  Activity: 30%
Staphylococcus aureus [5]
  Activity: 99.9%
Staphylococcus aureus [6]
  Activity: inactive
[7]
  solubility: 1 µg/mL (≈ 2.54 µM)
Staphylococcus aureus [8]
  fold change (FC): 3200
Staphylococcus aureus [9]
  Activity: Dose-dependent-effect
[10]
  AUC(0-inf): 94.8 ng·h/mL
Staphylococcus aureus [11]
  Activity: Active; Significantly Lesser Effect Was Observed At 50 To 100 Mg/Kg Compared To Vancomycin
Staphylococcus aureus [12]
  fractional inhibitory concentration index (FICI): 1
Staphylococcus aureus [13]
  Activity: Dose-dependent-effect
RAW264.7
  Activity: Non-toxic
[14]
  PPB: 99.1%
Staphylococcus aureus [15]
  fold change (FC): 200
Staphylococcus aureus [16]
  Activity: >10 log10CFU
[17]
  AUC(0-t): 90.8 ng·h/mL
Staphylococcus aureus [18]
  MIC: 0.15 µg/mL (≈ 0.38 µM)
Staphylococcus aureus [19]
  Activity: inactive
Staphylococcus aureus [20]
  Activity: Active
Staphylococcus aureus [21]
  MIC: 0.6 µg/mL (≈ 1.52 µM)
[22]
  efflux ratio: 1.3
Staphylococcus aureus [23]
  fractional inhibitory concentration index (FICI): 0.7
Staphylococcus aureus [24]
  Activity: Active
